# STAT3 blocker: reduces IL-6 driven STAT3 reporter signal; U3A cells, IL-6 STAT3-luciferase reporter, luminescence; host cell line lacks STAT1; inhibition, % at 5.5 µM; 190,000 compounds, 0.89% hits; AID 862;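 active = inhibition above the mean inhibition across all screened compounds plus 3 SD, cut at about 44% in these data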;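 note: 0% = DMSO only wells and 100% = 100 µM nifuroxazide control wells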
# STAT3 act: STAT3 signaling activation. U3A cells, IL-6 STAT3-luciferase reporter, luminescence; 100% = signal with IL-6 EC80 alone. activation (% of control), % at 5.6 µM. 190,000 compounds, 0.91% hits;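 active = activation above the screen-wide mean of compound activation plus 3 SD, cut at about 130% in these data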;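 note: 0% = background luminescence of wells with medium and substrate only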
#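 system = STAT3-luciferase reporter U3A cells | reagent = IL-6 stimulus at 33 ng/mL final | timing = 1 h compound pre-exposure, 6 h IL-6 stimulation, 37 °C | measured by = luminescence | evaluation = % activation versus median of IL-6-stimulated wells | control set = IL-6-only wells as 100% reference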
# HSV augment: HSV replication enhancement | AID 1956 | HSV replication augmentation in cells, fold increase | maximum fold increase | 220,000 compounds, 0.005% hits; in the data active = maximum fold increase above about 1.5; inconclusive = no clear call, values can overlap the other calls; tested in PC3 cells
# KCC2 mod: modulators of human KCC2 chloride dependent transport; B-score of Tl+ flux slope (higher = more flux/activation; lower = inhibition) at 10 µM; Q9H2X9; 190,000 compounds, 2.2% hits; KCC2 cells, thallium flux FluoZin-2 fluorescence;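 active = thallium flux slope and its plate-corrected score both differing from the plate sample mean at a set confidence after two filtering rounds, in either direction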;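 note: slope of fluorescence scaled to starting intensity during 10 to 20 s after thallium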
# Target sequence (Q9H2X9 whole entry, looked up): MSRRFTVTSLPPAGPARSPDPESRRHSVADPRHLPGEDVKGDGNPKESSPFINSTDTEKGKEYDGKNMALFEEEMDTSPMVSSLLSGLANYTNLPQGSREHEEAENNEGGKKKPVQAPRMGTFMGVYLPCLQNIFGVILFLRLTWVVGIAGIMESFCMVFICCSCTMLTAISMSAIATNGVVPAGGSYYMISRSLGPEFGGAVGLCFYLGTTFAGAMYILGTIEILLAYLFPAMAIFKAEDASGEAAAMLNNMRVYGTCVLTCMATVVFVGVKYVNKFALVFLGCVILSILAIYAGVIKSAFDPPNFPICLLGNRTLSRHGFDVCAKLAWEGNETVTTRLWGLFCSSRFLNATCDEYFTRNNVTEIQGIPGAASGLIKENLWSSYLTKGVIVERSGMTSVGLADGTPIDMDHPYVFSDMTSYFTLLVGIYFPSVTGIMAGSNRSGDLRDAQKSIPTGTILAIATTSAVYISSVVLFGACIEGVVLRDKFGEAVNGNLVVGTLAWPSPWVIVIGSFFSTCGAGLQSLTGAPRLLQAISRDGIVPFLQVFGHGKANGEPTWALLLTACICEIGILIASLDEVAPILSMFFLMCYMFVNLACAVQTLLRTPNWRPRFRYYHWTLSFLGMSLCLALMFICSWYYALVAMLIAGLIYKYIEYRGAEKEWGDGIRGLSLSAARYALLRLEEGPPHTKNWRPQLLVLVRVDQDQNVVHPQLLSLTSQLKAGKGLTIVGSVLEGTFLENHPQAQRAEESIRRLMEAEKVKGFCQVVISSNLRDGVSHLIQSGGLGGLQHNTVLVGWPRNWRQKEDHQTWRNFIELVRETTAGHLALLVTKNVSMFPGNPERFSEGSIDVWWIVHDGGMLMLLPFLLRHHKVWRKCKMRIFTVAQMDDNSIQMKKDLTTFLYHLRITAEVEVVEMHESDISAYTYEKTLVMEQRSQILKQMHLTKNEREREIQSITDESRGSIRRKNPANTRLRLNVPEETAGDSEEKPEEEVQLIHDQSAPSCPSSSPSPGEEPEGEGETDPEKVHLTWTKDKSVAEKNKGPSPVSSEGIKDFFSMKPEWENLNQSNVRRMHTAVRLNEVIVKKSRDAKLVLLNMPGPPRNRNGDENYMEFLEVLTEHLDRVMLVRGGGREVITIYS
# STAT1 inh: STAT1 signaling inhibition. NIH 3T3 STAT1-luciferase reporter, IFN-gamma, luminescence. inhibition, % at 5.5 µM. 200,000 compounds, 0.35% hits. AID 920;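 active = inhibition above a set limit, the mean inhibition across all tested compounds plus 3 SD, cut at about 34% in these data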;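 note: 0% = IFN-gamma with DMSO and 100% = IFN-gamma with 300 µM nifuroxazide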
# STAT1 activator: activators of IFN-gamma induced STAT1 signaling; NIH 3T3 STAT1-luciferase reporter, luminescence; 100% = IFN-gamma alone, no compound; activation (% of control), % at 5.5 µM; 200,000 compounds, 2.6% hits; AID 932;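 active = activation above the screen-wide mean activation plus 3 SD, cut at about 130% in these data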;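 note: raw ratio to IFN-gamma control signal so 100% means no change and 0% no light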
# KCC2 sec1: KCC2 (human) modulation, secondary assay. shares compounds with KCC2 mod. AID 1713. HEK293-KCC2, thallium flux, FluoZin2 fluorescence; active compounds read high. normalised thallium flux (F/F0 slope) at 10 µM. 3,700 compounds, 15% hits;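 active = thallium flux slope above the same plate's solvent-only control mean plus 3 SD; inconclusive = the two replicate wells disagree; inactive = no significant difference from solvent-only control wells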
# KCC2 bumet counter: thallium flux despite bumetanide block in KCC2 cells, secondary assay 3; shares compounds with KCC2 mod; HEK293-KCC2 + bumetanide/ouabain, thallium flux FluoZin2; active compounds read high; normalized thallium flux at 10 µM; 3,700 compounds, 49% hits; AID 1714;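 active = thallium entry rate above the same plate's blocked-transporter control wells by more than 3 SD; inconclusive = the two repeat wells disagree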;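 note: raw slope of fluorescence over initial fluorescence between 10 and 20 s after thallium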
# KCC2 secondary2: KCC2 (human) modulation, second secondary assay; shares compounds with KCC2 mod; HEK293-KCC2, thallium flux FluoZin2 fluorescence; actives lie on both sides; F/F0 rise rate, 10–20 s post-thallium; normalized thallium flux at 10 µM; 3,700 compounds, 23% hits;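 active = thallium flux slope more than 3 SD above or below the plate's solvent-only control mean, mostly below; inconclusive = the two repeat wells disagreed; inactive = no significant shift from solvent-only controls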;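 note: raw slope with 0.1% DMSO as baseline and bumetanide as block control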
# HEK counter1: counter-screen for KCC2 modulators: effect in parental HEK293 cells; thallium flux FluoZin2, ouabain; baseline-ratio fluorescence slope, 10–20 s after thallium; 3,700 compounds, 46% hits; AID 1716; thallium flux rate (normalised fluorescence) at 10 µM; shares compounds with KCC2 mod;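 active = thallium flux rate significantly above the same plate's solvent-only control wells, beyond their mean plus 3 SD; inconclusive = the two replicate wells gave conflicting results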
# KCC2 retest ouab: confirmation of human KCC2 modulators with ouabain. shares compounds with KCC2 mod. HEK293-KCC2, thallium flux FluoZin2 fluorescence; bidirectional: low = inhibitor, high = activator. raw Tl+ flux slope (below DMSO = inhibition, above = activation) at 10 µM. 3,700 compounds, 48% hits. AID 1717;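 active = thallium flux slope beyond 3 SD from same-plate DMSO control mean in most replicates, usually higher, sometimes lower; inconclusive = repeat tests gave conflicting results; inactive = no significant difference from controls in most replicates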;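 note: slope of initial-normalized fluorescence between seconds 10 and 20 after thallium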
# HEK counter2: parental HEK flux effect, counter-screen 2; shares compounds with KCC2 mod; HEK293 parental, thallium flux FluoZin-2 fluorescence slope; thallium flux slope at 10 µM; 3,700 compounds, 33% hits; AID 1718;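 active = thallium flux slope above the same plate's solvent-control mean plus 3 SD in both duplicate wells; inconclusive = duplicate wells that disagreed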;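 note: run without ouabain in cells lacking the KCC2 cotransporter; slope of fluorescence scaled to its starting value between 10 and 20 s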
# An asterisk follows results filed as active; i = inactive; u = inconclusive; x = no result given. This is a sample that favours compounds with a hit; in the whole collection about 5.5% have one here.
SMILES,STAT3 blocker,STAT3 act,HSV augment,KCC2 mod,STAT1 inh,STAT1 activator,KCC2 sec1,KCC2 bumet counter,KCC2 secondary2,HEK counter1,KCC2 retest ouab,HEK counter2
Cc1cccc(C(=O)N/N=C/c2cc(Br)c(Br)o2)c1,17.9,86.1,i,0.061,-0.8,100.3,0.009,0.0165*,0.0325,0.00912*,u,0.0094
O=C(NC(=S)Nc1ccc2oc(=O)ccc2c1)c1cc2ccccc2o1,x,x,i,35.1*,x,x,0.0163*,0.0487*,0.034,0.0366*,u,0.0172*
CN(CC(=O)Nc1ccncc1)S(=O)(=O)c1ccc(Br)cc1,15.7,89.5,i,-1.19,4.7,95.7,x,x,x,x,x,x
Cc1ccc2cc3c(N)[nH]nc3nc2c1,-0.8,96.5,i,0.311,-0.6,100.6,x,x,x,x,x,x
O=C(CSc1ncccn1)NCc1cccs1,1.2,103.5,i,-0.893,-6.5,104.7,x,x,x,x,x,x
Cc1ncoc1C(=O)N1CCCC(C(=O)c2ccc(-c3ccccc3)cc2)C1 (centres undefined),2.7,101.5,i,-3.25*,0.0,98.5,u,0.00624,0.0302,0.00654,0.0205*,u
S=C(NN=C1CCCCCC1)Nc1ccc(Cl)cc1,1.8,99.5,i,x,-1.2,98.3,x,x,x,x,x,x
Brc1cccc(-c2nnc(SCc3nc4ccccc4[nH]3)o2)c1,13.4,93.1,x,19.7*,0.7,99.3,0.00753,0.00536,0.0324,0.0077,0.0194,0.0102
Cc1oc(-c2ccccc2F)nc1CS(=O)(=O)CC(=O)N1CCN(c2ccccc2)CC1,18.1,89.1,i,x,-2.1,101.9,x,x,x,x,x,x
CN1CCN(C(=O)CCc2nc3ccccc3n2-c2ccccc2)CC1,7.3,95.0,i,-0.509,-0.9,100.3,x,x,x,x,x,x
O=C(c1cc(COc2c(F)cccc2F)on1)N1CCc2ccccc2C1,13.5,90.4,i,-4.44*,-1.6,99.8,0.00628,0.0054,0.0346,0.00384,0.0146*,0.0122
CCn1c(SCC(=O)NNC(=O)c2ccc(OC)cc2)nnc1-c1cccnc1,6.6,97.8,i,-0.685,-4.4,103.8,x,x,x,x,x,x
COC(=O)CSc1nnc(SCc2ccccc2)s1,3.7,100.5,i,x,-0.3,100.2,0.00576,u,0.0213*,0.00598*,0.0118*,0.00871
Cn1nc(-c2ccc(Cl)cc2)c2cc(C(=O)N3CCOCC3)sc21,-16.6,121.8,i,x,-2.5,102.2,x,x,x,x,x,x
CN(C)c1ccc(/C=C/c2ccncc2)cc1,14.5,90.5,i,x,-29.0,126.7,0.0032*,-0.004*,0.0212*,0.00313*,0.00583*,u
CCn1c(COc2cccc(C)c2)nc2ccccc21,23.4,82.9,i,-1.5,-5.0,104.6,x,x,x,x,x,x
Cc1nnc(SCC(=O)NNC(=O)c2ccco2)n1-c1cccc(Cl)c1,0.4,106.5,i,-3.6*,-4.6,104.0,0.00941,u,0.0304,0.00801,0.0653,u
O=C(CSc1nc(-c2ccccc2)nc2ccc(F)cc12)Nc1cccc(C(=O)O)c1,x,x,i,59*,x,x,0.00672,0.0377*,u,0.0476*,0.044*,0.0291*
CCCCC(=O)Nc1ccc(C(=O)NNC(=S)NC(=O)c2ccco2)cc1,1.8,102.4,i,7.16*,7.1,90.7,0.0106,0.0308*,0.0342,u,0.0302*,u
COc1ccc(Cl)cc1NC(=O)CC(C)=O,3.5,101.5,i,7.33*,-3.8,103.4,u,u,0.0335,0.00812,0.0228,0.0107
N#CCn1cnc2sc(-c3ccccc3)cc2c1=O,11.4,93.9,i,0.116,-27.1,123.1,x,x,x,x,x,x
Cc1csc(N(C)C(=O)CSc2nnc(COc3cccc4ccccc34)o2)n1,16.6,90.8,i,x,3.6,96.7,0.00703,0.00596,0.0269,0.00626,0.0152*,0.00914
COc1ccc(/C=C2\CCCC(C(=O)C(F)(F)F)=C2O)cc1,0.3,99.7,i,x,-2.0,102.3,0.00937,0.0243*,0.0301,0.0114*,0.0336*,0.0105*
C/C(=N\NC(=O)c1c(Br)c(C)nn1C)c1ccc(NC(=O)c2ccoc2C)cc1,2.0,99.4,i,0.559,-21.8,119.8,x,x,x,x,x,x
O=C(O)C1CCc2sc3[nH]c(=S)n(-c4ccccc4)c(=O)c3c21 (centres undefined),x,x,i,-0.0228,x,x,x,x,x,x,x,x
SMILES,STAT3 blocker,STAT3 act,HSV augment,KCC2 mod,STAT1 inh,STAT1 activator,KCC2 sec1,KCC2 bumet counter,KCC2 secondary2,HEK counter1,KCC2 retest ouab,HEK counter2
O=C(N/N=C/c1ccc([N+](=O)[O-])s1)C(O)c1ccccc1 (centres undefined),-4.9,106.3,i,0.792,1.1,99.1,x,x,x,x,x,x
Cc1ccc(Cl)cc1N1CCN(C(=O)Cn2ccc3ccccc3c2=O)CC1,31.4,77.9,i,x,4.6,95.9,x,x,x,x,x,x
O=C(CSc1nccc(-c2cccs2)n1)Nc1ccccc1,x,x,i,0.0159,x,x,x,x,x,x,x,x
CCOC(=O)C1=C(NC(=S)NC(=O)c2ccccc2)c2ccccc2CC1(C)CC (centres undefined),-14.5,117.2,i,5.59*,8.6,92.4,u,0.033*,0.0361,0.0151*,u,0.0113
O=C(NCCc1ccccc1)c1noc2c1CCCCC2,1.4,103.1,x,x,-43.9,139.8*,0.00778,0.00666,u,0.00783,0.0188*,0.0105
S=c1[nH]nc(Nc2cccc3ccccc23)s1,x,x,i,30.3*,x,x,0.00783*,0.0233*,0.0166*,0.00878*,0.016*,0.00986
CCn1c(-c2sc(-c3ccccc3)nc2C)n[nH]c1=S,9.0,96.4,i,3.89*,-4.1,100.7,0.00617,0.0132*,0.0347,0.0138*,u,0.0173*

# Source: PubChem BioAssay (several laboratories)
